Laboratory results as given in ChEMBL document CHEMBL3877254, “Tetracyclic indolines as a novel class of β-lactam-selective resistance-modifying agent for MRSA” (Eur J Med Chem, 2017).
Values after ≈ are worked out from the molar mass of the structure shown.

Assays:
[1] = Cytotoxicity against human HeLa cells after 24 hrs by CellTiter-Glo luminescent cell viability assay; assay type: toxicity, cell-based
Method in brief: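 HeLa cells seeded at 20 000 cells/well in DMEM with 10% FCS and 1% penicillin/streptomycin, grown 16 h at 37 °C in 5% CO2. Medium then replaced and compounds added in DMSO (1 μL per 100 μL), final 0.5–32 μg/mL, triplicate. After 24 h at 37 °C, plates equilibrated to room temperature and CellTiter-Glo luminescence read.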

[2] = test system: Staphylococcus aureus; assay: (§1) Potentiation of amoxicillin/clavulanic acid-induced antibacterial activity against methicillin-resistant Staphylococcus aureus NRS100 assessed as compound concentration required in combination with amoxicillin/clavulanic acid to return MRSA sensitive concentration below 4 ug/ml after overnight incubation; assay type: functional
Method in brief: (§2)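 Antibiotic held at fixed final level in MHB (amoxicillin/clavulanic acid 4/2 μg/mL; cefazolin 8 μg/mL); test compound (10 mg/mL DMSO stock) 2-fold serially diluted from 64 μg/mL top; final inoculum OD600 0.001; overnight at 37 °C with shaking; MRC = lowest compound concentration with no visible growth.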

[3] = test system: Staphylococcus aureus; assay: Antibacterial activity against methicillin-resistant Staphylococcus aureus NRS100 after 18 hrs by broth microdilution method
[4] = test system: Staphylococcus aureus; assay: Potentiation of cefazolin-induced antibacterial activity against methicillin-resistant Staphylococcus aureus ATCC BAA-44 assessed as compound concentration required in combination with cefazolin to return MRSA sensitive concentration below 8 ug/ml after overnight incubation; assay type: functional; method in brief: as §2
[5] = test system: Staphylococcus aureus; assay: Antibacterial activity against methicillin-resistant Staphylococcus aureus NRS-46231 after 18 hrs by broth microdilution method
[6] = test system: Staphylococcus aureus; assay: Antibacterial activity against methicillin-resistant Staphylococcus aureus NRS-46070 after 18 hrs by broth microdilution method
[7] = test system: Staphylococcus aureus; assay: as §1, with “NRS-45898” for “NRS100”; assay type: functional; method in brief: as §2
[8] = test system: Staphylococcus aureus; assay: as §1, with “NRS-46070” for “NRS100”; assay type: functional; method in brief: as §2
[9] = test system: Staphylococcus aureus; assay: as §1, with “NRS-46231” for “NRS100”; assay type: functional; method in brief: as §2
[10] = test system: Staphylococcus aureus; assay: Antibacterial activity against methicillin-resistant Staphylococcus aureus NRS-45898 after 18 hrs by broth microdilution method
[11] = test system: Staphylococcus aureus; assay: Potentiation of cefazolin-induced antibacterial activity against methicillin-resistant Staphylococcus aureus ATCC BAA-44 assessed as fractional inhibitory concentration by checkerboard assay; assay type: functional
Method in brief: (§3)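 Checkerboard in MRSA; FICI = FICA + FICB, each FIC being the combination concentration (MRC) divided by that agent's MIC alone; FICI <0.5 taken as synergy.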

[12] = test system: Staphylococcus aureus; assay: Potentiation of amoxicillin/clavulanic acid-induced antibacterial activity against methicillin-resistant Staphylococcus aureus ATCC BAA-44 assessed as fractional inhibitory concentration by checkerboard assay; assay type: functional; method in brief: as §3
[13] = test system: Staphylococcus aureus; assay: Potentiation of streptomycin-induced antibacterial activity against methicillin-resistant Staphylococcus aureus ATCC BAA-44 assessed as fold reduction in streptomycin MIC at 20 uM after 18 hrs by broth microdilution method; assay type: functional
[14] = test system: Staphylococcus aureus; assay: Potentiation of cefazolin-induced antibacterial activity against methicillin-resistant Staphylococcus aureus ATCC BAA-44 assessed as fold reduction in cefazolin MIC at 20 uM after 18 hrs by broth microdilution method; assay type: functional
[15] = test system: Staphylococcus aureus; assay: Potentiation of oxacillin-induced antibacterial activity against methicillin-resistant Staphylococcus aureus ATCC BAA-44 assessed as fold reduction in oxacillin MIC at 20 uM after 18 hrs by broth microdilution method; assay type: functional
[16] = test system: Staphylococcus aureus; assay: Potentiation of clindamycin-induced antibacterial activity against methicillin-resistant Staphylococcus aureus ATCC BAA-44 assessed as fold reduction in ciprofloxacin MIC at 20 uM after 18 hrs by broth microdilution method; assay type: functional
[17] = test system: Staphylococcus aureus; assay: Potentiation of gentamycin-induced antibacterial activity against methicillin-resistant Staphylococcus aureus ATCC BAA-44 assessed as fold reduction in gentamycin MIC at 20 uM after 18 hrs by broth microdilution method; assay type: functional
[18] = test system: Staphylococcus aureus; assay: Potentiation of daptomycin-induced antibacterial activity against methicillin-resistant Staphylococcus aureus ATCC BAA-44 assessed as fold reduction in daptomycin MIC at 20 uM after 18 hrs by broth microdilution method; assay type: functional
[19] = test system: Staphylococcus aureus; assay: Potentiation of meropenem-induced antibacterial activity against methicillin-resistant Staphylococcus aureus ATCC BAA-44 assessed as fold reduction in meropenem MIC at 20 uM after 18 hrs by broth microdilution method; assay type: functional
[20] = test system: Staphylococcus aureus; assay: Potentiation of methicillin-induced antibacterial activity against methicillin-resistant Staphylococcus aureus ATCC BAA-44 assessed as fold reduction in methicillin MIC at 20 uM after 18 hrs by broth microdilution method; assay type: functional
[21] = test system: Staphylococcus aureus; assay: Potentiation of tetracycline-induced antibacterial activity against methicillin-resistant Staphylococcus aureus ATCC BAA-44 assessed as fold reduction in tetracycline MIC at 20 uM after 18 hrs by broth microdilution method; assay type: functional
[22] = test system: Staphylococcus aureus; assay: Potentiation of ciprofloxacin-induced antibacterial activity against methicillin-resistant Staphylococcus aureus ATCC BAA-44 assessed as fold reduction in ciprofloxacin MIC at 20 uM after 18 hrs by broth microdilution method; assay type: functional
[23] = test system: Staphylococcus aureus; assay: Potentiation of amoxicillin/clavulanic acid-induced antibacterial activity against methicillin-resistant Staphylococcus aureus ATCC BAA-44 assessed as fold reduction in amoxicillin/clavulanic acid MIC at 20 uM after 18 hrs by broth microdilution method; assay type: functional
[24] = test system: Staphylococcus aureus; assay: Potentiation of erythromycin-induced antibacterial activity against methicillin-resistant Staphylococcus aureus ATCC BAA-44 assessed as fold reduction in erythromycin MIC at 20 uM after 18 hrs by broth microdilution method; assay type: functional

SMILES	GI50 at 24 h [1] [µg/mL]	MRC [2] [µg/mL]	MIC [3] [µg/mL]	MRC [4] [µg/mL]	further results
C=C1CCCC[C@@]23N(C(C)=O)CC[C@@]12c1c(C)cc(C)cc1N3C	15 (≈ 46.2 µM)	32	> 64	32	–
C=C1CCCC[C@@]23N(C(=O)NCc4ccccc4)CC[C@@]12c1c(C)cc(C)cc1N3C	> 64	>64	> 64	>64	–
C=C1CCC[C@@]23N(C(=O)OC)CC[C@@]12c1cc(Cl)ccc1N3C	41 (≈ 123 µM)	8	> 64	16	–
C=C1CCCC[C@@]23N(C(=O)OC)CC[C@@]12c1ccccc1N3C	30 (≈ 96 µM)	>64	> 64	>64	–
C=C1CCCC[C@@]23N(C(=O)C(F)(F)F)CC[C@@]12c1c(C)cc(C)cc1N3C	> 64	>64	> 64	>64	–
C=C1CCCC[C@@]23N(C(=O)OC)CC[C@@]12c1c(C)cc(C)cc1N3CC	30 (≈ 84.6 µM)	4	> 64	2	–
C=C1CCCC[C@@]23N(C(=O)OC)CC[C@@]12c1cc(C)ccc1N3C	27 (≈ 82.7 µM)	4	> 64	8	–
C=C1CCCC[C@@]23N(C)CC[C@@]12c1c(C)cc(C)cc1N3C	20 (≈ 67.5 µM)	16	> 64	8	–
C=C1CCCC[C@@]23N(C(=O)CCC(=O)O)CC[C@@]12c1c(C)cc(C)cc1N3C	> 64	>64	> 64	>64	–
C=C1CCCC[C@@]23N(C(=O)OCC)CC[C@@]12c1c(C)cc(C)cc1N3C	61 (≈ 172 µM)	2	> 64	2	MIC [5]: > 64 µg/mL; MIC [6]: > 64 µg/mL; MRC [7]: 2 µg/mL; MRC [8]: 2 µg/mL; MRC [9]: 2 µg/mL; MIC [10]: > 64 µg/mL; fractional inhibitory concentration index (FICI) [11]: 0.078; fractional inhibitory concentration index (FICI) [12]: 0.127
C=C1CCC[C@@]23N(C(=O)OCC)CC[C@@]12c1cc(Cl)ccc1N3C	41 (≈ 118 µM)	8	> 64	16	–
C=C1CCC[C@@]23N(C(=O)OC)CC[C@@]12c1c(C)cc(C)cc1N3C	40 (≈ 123 µM)	8	> 64	16	–
C#CCN1c2cc(C)cc(C)c2[C@@]23CCN(C(=O)OC)[C@@]12CCCCC3=C	17 (≈ 46.6 µM)	64	> 64	64	–
C=C1CCCC[C@]23Nc4cc(C)cc(C)c4[C@]12CCN3C(=O)OC	28 (≈ 85.8 µM)	8	> 64	4	–
C=C1CCCC[C@@]23N(C(N)=O)CC[C@@]12c1c(C)cc(C)cc1N3C	19 (≈ 58.4 µM)	64	> 64	64	–
C=C1CCCC[C@@]23N(C(=O)OC(C)(C)C)CC[C@@]12c1c(C)cc(C)cc1N3C	47 (≈ 123 µM)	4	> 64	8	–
C=C1CCC[C@@]23N(C(=O)OC)CC[C@@]12c1cc(C)ccc1N3C	15 (≈ 48 µM)	16	> 64	16	–
C=C1CCCC[C@@]23N(C(=O)OC)CC[C@@]12c1c(C)cc(C)cc1N3C	20 (≈ 58.7 µM)	16	> 64	16	fold change (FC) [13]: 1; fold change (FC) [14]: 16; fold change (FC) [15]: 8; fold change (FC) [16]: 1; fold change (FC) [17]: 1; fold change (FC) [18]: 1; fold change (FC) [19]: 16; fold change (FC) [20]: 16; fold change (FC) [21]: 2; fold change (FC) [22]: 2; fold change (FC) [23]: 8; fold change (FC) [24]: 1
C=C1CCCC[C@@]23NCC[C@@]12c1c(C)cc(C)cc1N3C	26 (≈ 92.1 µM)	64	> 64	32	–
C=C1CCCC[C@@]23N(C(=O)OCC)CC[C@@]12c1cc(F)ccc1N3C	> 64	>64	> 64	>64	–
C=C1CCCC[C@@]23N(C(=O)OC)CC[C@@]12c1cc(Cl)ccc1N3C	53 (≈ 153 µM)	4	> 64	8	–
C=C1CCCC[C@@]23N(CC)CC[C@@]12c1c(C)cc(C)cc1N3C	18 (≈ 58 µM)	32	> 64	8	–
C=C1CCCC[C@@]23N(C(=O)OCc4ccccc4)CC[C@@]12c1c(C)cc(C)cc1N3C	> 64	64	> 64	>64	–
C=C1CCCC[C@@]23N(C(=N)N)CC[C@@]12c1c(C)cc(C)cc1N3C	19 (≈ 58.6 µM)	32	> 64	16	–
C=C1CCCC[C@@]23N(C(=O)OCC)CC[C@@]12c1cc(F)c(OC)cc1N3C	> 64	>64	> 64	>64	–
C=C1CCCC[C@@]23N(C(=O)NCC)CC[C@@]12c1c(C)cc(C)cc1N3C	51 (≈ 144 µM)	>64	> 64	>64	–
C=C1CCCC[C@]23N(C)c4cc(C)cc(C)c4[C@]12CCN3S(=O)(=O)c1ccc(Cl)cc1	> 64	>64	> 64	>64	–
C=C1CCC[C@@]23N(C(=O)OCC)CC[C@@]12c1cc(C)ccc1N3C	43 (≈ 132 µM)	32	> 64	64	–
